Wnt act = activators of Wnt/beta-catenin signaling. Wnt/beta-catenin reporter cell assay, activator, plate reader. activation, % at 9.35 µM. 300,000 compounds, 1.2% hits. AID 743398; in the data active = activation above about 30%, passing the limit was not always enough; inconclusive = no clear call, values can overlap the other calls;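 also: 0% = neutral control wells and 100% = positive control wells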
SR-BI uptake up = enhances SR-BI lipid uptake from DiI-HDL. 320,000 compounds, 0.096% hits. activation, % at 12.5 µM. AID 504775. CHO ldlA[mSR-BI] cells, DiI-HDL uptake fluorescence, 3 h; 100 = double the neutral-control signal;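 active = mean replicate activation of at least 60% and every replicate at or above 60%; inconclusive = mean or all-replicate condition met, but not both; inactive = mean below 60% and not all replicates reaching 60%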;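 also: 0% = median plate neutral-control signal and 100% = twice that signal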
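Test system: SR-BI-overexpressing, LDLR-lacking CHO cells; Also added: labelled HDL, 10 µg/mL; Measured by: bottom-read cell fluorescence after medium removal, ex 550/em 595 nm; Timing: 3 h uptake period with compound, 37 °C; Buffer or medium: F12, 0.5% BSA, 25 mM HEPES; Doses: single compound concentration, delivered by pin transfer.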
MITF TRPM1 HTS = activators of MITF-driven TRPM1 promoter activity in SK-MEL-5 cells | SK-MEL-5 TRPM1-promoter luciferase, 24 h; % of positive control, neutral wells = 0 | activation, % at 12.5 µM | AID 588334 | 300,000 compounds, 0.75% hits;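 active = mean activation of at least 80% with every replicate also reaching 80%; inconclusive = mean reaches 80% but some replicate falls short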;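 also: 0% = neutral control wells and 100% = parthenolide positive control wells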
HSF1 activator = increases HSF-1 driven luciferase reporter signal | NIH3T3-HGL HSF-1 luciferase reporter, MG132, 8 h; 100% = twice DMSO control signal | activation, % at 9 µM | 300,000 compounds, 1.7% hits | AID 504408;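 active = mean replicate activation of at least 50% with a set share of replicates each reaching 50%; inconclusive = only one of those two conditions met; inactive = mean below 50% and too few replicates reaching it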;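 also: 0% = median of the neutral control wells and 100% = twice that signal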
SR-BI DiI inh = inhibitors of mouse SR-BI mediated HDL lipid uptake; ldlA[mSR-BI] CHO cells, DiI-HDL uptake fluorescence, 3 h; inhibition, % at 12.5 µM; 320,000 compounds, 0.96% hits;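 active = mean replicate inhibition of at least 70% and a set share of replicates each scoring 70 or more; inconclusive = meets just one of the two criteria; inactive = fails both criteria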;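 also: 0% = median of neutral control wells and 100% = median of positive control wells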
Target sequence (Q61009 whole entry, looked up): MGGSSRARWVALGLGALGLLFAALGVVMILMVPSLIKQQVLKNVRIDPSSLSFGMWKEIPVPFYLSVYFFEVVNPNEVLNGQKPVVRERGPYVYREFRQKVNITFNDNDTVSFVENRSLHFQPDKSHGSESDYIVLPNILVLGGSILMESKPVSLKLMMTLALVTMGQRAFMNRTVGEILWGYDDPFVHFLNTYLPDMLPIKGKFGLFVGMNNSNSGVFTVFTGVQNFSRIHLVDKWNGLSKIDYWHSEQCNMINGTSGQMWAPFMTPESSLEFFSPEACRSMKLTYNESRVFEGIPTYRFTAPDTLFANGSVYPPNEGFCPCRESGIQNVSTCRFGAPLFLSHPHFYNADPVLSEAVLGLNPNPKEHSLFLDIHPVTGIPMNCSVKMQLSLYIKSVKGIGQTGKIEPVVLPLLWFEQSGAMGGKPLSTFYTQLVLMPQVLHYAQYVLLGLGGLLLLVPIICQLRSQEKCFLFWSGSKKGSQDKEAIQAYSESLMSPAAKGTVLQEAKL
DiI quencher = counter-screen for SR-BI lipid transfer inhibitors: DiI fluorescence quenchers | 470 compounds, 20% hits | shares compounds with SR-BI DiI inh | AC50, µM (highest dose often 35 µM), inactives show at the top dose activity change, negative = quenching | AID 540326 | cell-free DiI-HDL fluorescence quenching, 30 min;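 active = quenching, a falling signal, with AC50 below a set limit tied to the top valid dose, actives reach about 32 µM in these data; inconclusive = no clear call, values can overlap the other calls; inactive = rising signal, and the rest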
Starred values were filed as active, the others as inactive; u = inconclusive; x = no result shown. Hits are enriched below; roughly 3.6% of the tested compounds scored in any of these assays.

SMILES | Wnt act | SR-BI uptake up | MITF TRPM1 HTS | HSF1 activator | SR-BI DiI inh | DiI quencher
COc1ccccc1CCC(=O)Nc1ccc2c(c1)CN(CCCn1cccn1)CC2 | -1 | -68 | 1 | 1 | 68 | x
COc1cc([N+](=O)[O-])ccc1NC(=O)NCC1CCN(Cc2ccc(Cl)cc2)CC1 | 2 | -83 | 13 | -5 | 83* | -5%
Oc1ccc(C=NNC(=S)Nc2cccnc2)nc1 | 0 | -9 | -22 | -18 | 9 | x
Cc1cccc(NC(=O)C2(C)CC3c4ccccc4C2c2ccccc23)c1C (configuration not stated) | x | -8 | 3 | 1 | 8 | 2%
Cc1ccc(CCN2CC(C(=O)NC3CCC(C)CC3)CC2=O)cc1 (configuration not stated) | -1 | x | x | x | x | x
COc1cc(OC)cc(C(=O)Nc2cccc(NC(=O)c3cc(OC)cc(OC)c3)n2)c1 | 1 | -82 | x | 9 | 82* | 6%
CC(=O)c1cc2c(cc1NC(=O)CSc1ncccn1)OCO2 | -1 | x | x | x | x | x
OC(COCC1CC=CCC1)Cn1cnc2ccccc21 (configuration not stated) | x | 16 | 8 | -2 | -16 | x
COC(=O)c1oc2ccc(OC)cc2c1N | x | 12 | 45 | -5 | -12 | x
Cc1ccc(OCC(=O)NNC(=O)C2CCN(c3ncnc4sc(C)c(C)c34)CC2)cc1 | -3 | -80 | 0 | -1 | 80* | 3%
Cc1c(O)nc2sc3ccccc3n2c1=O | 4 | x | x | 2 | x | x
O=C1C2CCCN2C(=O)N1CCCN1CCN(c2ccc([N+](=O)[O-])cc2)CC1 (configuration not stated) | 0 | -94 | x | -1 | 94* | -2%
COc1ccc(OC)c(CCNC(=O)c2ccc3c(c2)N(Cc2ccc(F)cc2)CCS3)c1 | x | -82 | -15 | 10 | 82* | -12%
COc1ccc(CCNC(=O)c2ccc3c(c2)N(Cc2ccc(F)cc2)CCS3)c(OC)c1 | -4 | -82 | 2 | 35 | 82* | -12%
C/C=C/COC(=O)c1[nH]c2c(c1C)C(=O)CC(c1ccco1)C2 (configuration not stated) | -17 | -78 | x | -37 | 78* | -7%
COc1ccc(CCn2c(C)cc(C(=O)CSc3nc(N)cc(=O)[nH]3)c2C)cc1 | x | -81 | -24 | -9 | 81* | 1%
COc1ccc(NC(=O)c2csc(Cc3ccc(Cl)cc3)n2)cc1 | 0 | 34 | -11 | 37 | -34 | x
CCCC12CN3CCN(CC(C3)/C1=N\NC(=O)c1ccc(F)cc1)C2 | 12 | 4 | 3 | 11 | -4 | x
CCOC(=O)N1CCN(C(=O)C2CCN(C(=O)Nc3ccccc3)CC2)CC1 | 2 | -74 | 11 | x | 74* | -1%
Cc1cccc(N2CCN(C(=O)Cn3cccc3C(=O)c3ccccc3)CC2)c1C | -6 | -73 | x | 2 | 73* | -7%
COc1ccc(CCNC(=O)c2ccc3c(c2)N(Cc2ccc(C)cc2)CCS3)cc1OC | x | -75 | -6 | 35 | 75* | -10%
COC(=O)[C@@]1(Sc2ccc(C)cc2)CC(=O)N[C@@H]1c1ccco1 | -1 | x | x | x | x | x
CC(=O)c1ccc(-c2ccc(C(=O)Nc3nc(C)c(C(C)=O)s3)o2)cc1 | 2 | -50 | 10 | x | 50 | -4%
Cc1ccc(S(=O)(=O)NCc2ccc(C(=O)NCCc3ccc(S(N)(=O)=O)cc3)cc2)cc1 | 3 | -92 | -2 | u | 92* | 5%
Cc1cccc(/C(N)=N/OC(=O)c2cccc3ccccc23)c1 | 25 | -45 | 41 | 35 | 45 | x
SMILES | Wnt act | SR-BI uptake up | MITF TRPM1 HTS | HSF1 activator | SR-BI DiI inh | DiI quencher
OC1CCN(c2cc(-c3ccccc3)nc3cc(-c4ccc(F)cc4)nn23)CC1 | -4 | -72 | 6 | 2 | 72* | 6%
Cn1c(CCN2CCN(c3ccccn3)CC2)nc2cc(NS(=O)(=O)c3ccc(Cl)cc3)ccc21 | -1 | -73 | -7 | 46 | 73* | -2%
CCOC(=O)C1=C(C)NC2=C(C(=O)CC(C)(C)C2)C1c1ccc(O)c(OCC)c1 (configuration not stated) | -1 | 15 | 3 | x | -15 | x
C/C(=N\NC(=O)c1cccc2ccccc12)c1ccccn1 | 5 | -13 | -75 | -5 | 13 | x
O=C1/C(=C/c2cccc(O)c2)SC(=S)N1CC1CCCO1 (configuration not stated) | 1 | -9 | 22 | -10 | 9 | x
CCOC(=O)c1c(SCCN2CCCCC2)n(-c2ccccc2)c(=S)n(-c2ccccc2)c1=O | -4 | 16 | -99 | x | -16 | x
CCOC(=O)C1CCCN(C(=O)c2cc(COc3ccc(C)nc3)on2)C1 (configuration not stated) | 8 | 15 | 3 | 31 | -15 | -1%
O=S1(=O)CCSC[C@@H](CN2CCN(c3ccccc3)CC2)N1 | -3 | x | x | x | x | x
CN(C(=O)COC(=O)CCc1c[nH]c2ccccc12)c1ccccc1 | 1 | 25 | 5 | 17 | -25 | -5%
CCc1ccc([C@@H]2C[C@H]3[C@@H](CN2S(=O)(=O)c2ccc(C)cc2)C(=O)C[C@@H](c2ccc(Cl)cc2)N3S(=O)(=O)c2ccc(C)cc2)cc1 | -2 | x | x | x | x | x
CC(=O)N(C)C[C@@H]1Oc2ncc(Br)cc2C(=O)N([C@H](C)CO)C[C@@H]1C | 6 | x | x | x | x | x
Cc1ccc(CC(=O)NCCc2ccc(S(N)(=O)=O)cc2)cc1 | 0 | 5 | 9 | 29 | -5 | x
CC(=O)c1c(C)oc2c1cc(O)c1ccccc12 | 12 | x | 15 | -8 | x | x
CCCC[C@@H]1Cc2[nH][nH]c(=O)c2[C@H](c2ccc3ccccc3c2)O1 | 1 | x | x | x | x | x
Cc1cccc(N2CCN(C(=O)CN3C(=O)NC4(CCCCCC4)C3=O)CC2)c1C | -1 | -73 | -2 | x | 73* | -3%
CCc1cc(=O)oc2c3c(cc(OCC(=O)NCc4ccco4)c12)OC(C)(C)CC3 | x | -76 | 1 | -4 | u | 0%
COc1cccc(Nc2nnc(SCc3cc([N+](=O)[O-])cc4c3OCOC4)s2)c1 | x | -58 | 14 | 16 | 58 | x
NNc1nc(Nc2ccccc2)nc(Nc2ccccc2)n1 | 2 | -22 | -5 | -31 | 22 | x
CCC1CCCCN1C(=O)CSc1nnc(-c2ccco2)o1 (configuration not stated) | 47* | -76 | 47 | x | 76* | -6%
O=C(CSC1=NNC(c2ccccn2)S1)Nc1ccccc1 (configuration not stated) | -1 | -15 | x | -67 | 15 | x
